Assay results published in ChEMBL document CHEMBL1153228, “Synthesis and in vivo evaluation of bicyclic gababutins” (Bioorg Med Chem Lett, 2010).
Calls of active or inactive are those of the source. The rule behind the calls is not given here.

Legend:
[1] = target: Voltage-dependent calcium channel alpha2delta subunit (Sus scrofa, UniProt O77773); assay: Displacement of [3H]gabapentin from calcium channel alpha2delta in pig cerebral cortex membrane after 30 mins; type: cell membranes
[2] = Inhibition of L-type amino acid transporter expressed in CHO cells assessed as inhibition of [3H]leucine uptake; type: cell-based
Rattus norvegicus [3] = assay: Analgesic activity in intrathecally dosed rat chronic constriction injury weight model assessed as inhibition of pain effect; type: functional, organism-based
Summary of the method: (§1)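 Rat sciatic-nerve chronic constriction model: loose ligatures placed around the sciatic nerve produce hypersensitivity in one hind paw. Weight borne on each hind paw is measured, and the read-out is the difference between the ipsilateral (affected) and contralateral (unaffected) paw.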

[4] = Clearance in rat; type: ADME, organism-based; conditions: in vivo
[5] = Elimination half life in rat; type: ADME, organism-based; conditions: in vivo
Rattus norvegicus [6] = assay: Analgesic activity in rat chronic constriction injury weight model assessed as inhibition of pain effect at 3 to 10 mg/kg, po; type: functional, organism-based; summary of the method: as §1
[7] = Bioavailability in rat; type: ADME, organism-based; conditions: in vivo
[8] = Lipophilicity, log D at pH 7.4; type: physicochemical; conditions: buffer

Sequence of Voltage-dependent calcium channel alpha2delta subunit (O77773 whole entry): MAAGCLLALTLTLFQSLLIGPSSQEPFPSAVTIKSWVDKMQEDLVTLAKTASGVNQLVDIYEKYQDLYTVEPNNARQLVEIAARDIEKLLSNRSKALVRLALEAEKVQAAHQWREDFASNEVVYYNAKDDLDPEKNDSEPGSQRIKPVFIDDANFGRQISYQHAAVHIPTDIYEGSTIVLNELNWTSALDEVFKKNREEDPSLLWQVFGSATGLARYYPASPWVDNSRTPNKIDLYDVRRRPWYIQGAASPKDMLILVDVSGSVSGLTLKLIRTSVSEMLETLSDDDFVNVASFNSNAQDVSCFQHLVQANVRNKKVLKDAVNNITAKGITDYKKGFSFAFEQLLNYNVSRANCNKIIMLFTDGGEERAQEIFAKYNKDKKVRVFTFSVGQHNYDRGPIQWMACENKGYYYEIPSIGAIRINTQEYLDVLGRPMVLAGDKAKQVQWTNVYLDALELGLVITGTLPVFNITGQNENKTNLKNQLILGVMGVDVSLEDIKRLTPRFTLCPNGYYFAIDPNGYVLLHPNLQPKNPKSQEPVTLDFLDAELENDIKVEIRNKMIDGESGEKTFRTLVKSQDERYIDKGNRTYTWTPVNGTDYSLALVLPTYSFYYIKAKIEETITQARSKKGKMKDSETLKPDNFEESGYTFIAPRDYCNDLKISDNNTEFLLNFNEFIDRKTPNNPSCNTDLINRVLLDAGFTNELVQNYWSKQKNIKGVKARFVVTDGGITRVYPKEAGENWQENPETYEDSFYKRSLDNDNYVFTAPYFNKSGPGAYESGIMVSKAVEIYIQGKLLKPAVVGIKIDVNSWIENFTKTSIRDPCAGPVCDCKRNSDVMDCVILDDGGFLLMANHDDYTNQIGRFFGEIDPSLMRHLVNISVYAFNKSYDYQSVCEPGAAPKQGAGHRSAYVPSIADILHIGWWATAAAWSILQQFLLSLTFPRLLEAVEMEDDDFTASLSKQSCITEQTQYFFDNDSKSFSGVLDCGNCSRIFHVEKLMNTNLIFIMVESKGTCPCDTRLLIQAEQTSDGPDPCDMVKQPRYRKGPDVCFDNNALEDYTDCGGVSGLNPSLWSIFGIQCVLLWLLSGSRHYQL

NC[C@@]1(CC(=O)O)C[C@H]2CC[C@H]2C1
IC50 [1]: 0.332 µM

NC[C@@]1(CC(=O)O)C[C@@H]2CCC[C@@H]21
IC50 [2]: 6930 µM
Activity (Rattus norvegicus [3]): Active
IC50 [1]: 0.019 µM

NCC1(CC(=O)O)CC2CCCC2C1 (racemic)
IC50 [1]: > 10 µM

NC[C@@]1(CC(=O)O)CC2CCCCC21 (mixture of isomers)
IC50 [1]: 3.09 µM

NC[C@]1(CC(=O)O)C[C@H]2CCCC[C@H]2C1
IC50 [1]: 0.72 µM

NC[C@]1(CC(=O)O)CCC2CCCC21 (mixture of isomers)
IC50 [1]: 7.18 µM

NC[C@]1(CC(=O)O)CC2CCCCC21 (mixture of isomers)
IC50 [1]: 0.6 µM

NC[C@]1(CC(=O)O)C[C@H]2CCC[C@H]2C1
IC50 [1]: 2.6 µM

NCC1(CC(=O)O)CC2CCC2C1 (racemic)
IC50 [1]: 2.9 µM

C[C@H]1CC(CN)(CC(=O)O)C[C@@H]1C (relative stereo) [ATAGABALIN]
IC50 [2]: 10 µM
IC50 [1]: 0.022 µM

NC[C@@]1(CC(=O)O)CC2CCCC21 (mixture of isomers)
IC50 [1]: 2.8 µM

NC[C@@]1(CC(=O)O)C[C@H]2CCCC[C@H]2C1
IC50 [1]: > 10 µM

NC[C@@]1(CC(=O)O)C[C@H]2CCC[C@H]2C1
IC50 [1]: > 10 µM

NCC1(CC(=O)O)CC2CCCCC2C1 (racemic)
IC50 [1]: > 10 µM

C[C@@H]1C[C@@](CN)(CC(=O)O)C[C@@H]1C
IC50 [2]: 7 µM
IC50 [1]: 0.107 µM

NC[C@]1(CC(=O)O)CC2CCCC21 (mixture of isomers)
IC50 [1]: 0.025 µM

NC[C@]1(CC(=O)O)C[C@H]2CCC[C@H]21
clearance [4]: 4.5 mL/min/kg
half-life [5]: 2.3 h
IC50 [2]: > 10000 µM
Activity (Rattus norvegicus [6]): Active
bioavailability [7]: 100%
IC50 [1]: 0.046 µM
logD [8]: -1

NC[C@]1(CC(=O)O)C[C@H]2CC[C@H]2C1
clearance [4]: 4.3 mL/min/kg
half-life [5]: 2.4 h
IC50 [2]: 38 µM
Activity (Rattus norvegicus [6]): Active
bioavailability [7]: 84%
IC50 [1]: 0.038 µM
logD [8]: -1
